According to ChEMBL document CHEMBL4732230, “Design, synthesis, and biological evaluation of 4-benzoylamino-1H-pyrazole-3-carboxamide derivatives as potent CDK2 inhibitors” (Eur J Med Chem, 2021):

Tests used:
[1] = target: Cyclin-dependent kinase 1/cyclin B1 (Homo sapiens, UniProt P06493); type: protein-complex assay
CDK2/Cyclin A2 = CDK2/Cyclin A2 (Homo sapiens, UniProt P24941); test: Inhibition of CDK2/cyclin A2 (unknown origin) using FAM-labeled peptide and ATP as substrate preincubated for 10 mins followed by substrate addition by mobility shift assay; type: protein-complex assay
A2058 = test: Antiproliferative activity against human A2058 cells assessed as reduction in cell viability measured after 96 hrs by Celltiter-Glo luminescent assay; type: functional, cell-based; details: A2058, 96 h
In short: (§1)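 Cells in DMEM (A2058, MRC5) or RPMI 1640 (MV4-11), each with 10% fetal bovine serum and 1% penicillin/streptomycin. Cells were plated in 96-well plates and exposed to serially concentrated compound for 96 h, with DMSO as control. Viability was read by CellTiter-Glo luminescence and IC50 derived.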

MV4-11 = test: Antiproliferative activity against human MV4-11 cells assessed as reduction in cell viability measured after 96 hrs by Celltiter-Glo luminescent assay; type: functional, cell-based; details: MV4-11, 96 h
In short: as §1

MRC5 = test: Cytotoxicity against human MRC5 cells assessed as reduction in cell viability measured after 96 hrs by Celltiter-Glo luminescent assay; type: cell-based; details: MRC5, 96 h
In short: as §1

[2] = Cytotoxicity against human LX2 cells assessed as inhibition of cell growth at 100 uM measured after 96 hrs by Celltiter-Glo luminescent assay; type: cell-based
In short: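 LX2 cells grown in DMEM with 10% fetal bovine serum and 1% penicillin/streptomycin, plated in 96-well plates. They were treated with compound at […] or DMSO control for 96 h. Viability was read by CellTiter-Glo luminescence and expressed as percent inhibition.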

Chain of Cyclin-dependent kinase 1/cyclin B1 (P06493 whole entry): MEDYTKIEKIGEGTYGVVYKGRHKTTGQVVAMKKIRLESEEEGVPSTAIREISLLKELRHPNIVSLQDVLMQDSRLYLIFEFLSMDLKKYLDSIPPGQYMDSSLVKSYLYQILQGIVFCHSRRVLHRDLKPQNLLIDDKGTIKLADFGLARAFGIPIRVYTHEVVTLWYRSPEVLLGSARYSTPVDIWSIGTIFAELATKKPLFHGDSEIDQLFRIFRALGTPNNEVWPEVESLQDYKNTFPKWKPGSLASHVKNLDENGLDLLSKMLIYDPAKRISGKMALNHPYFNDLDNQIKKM
Chain of Cyclin-dependent kinase 1/cyclin B1 (P14635 whole entry, further chain): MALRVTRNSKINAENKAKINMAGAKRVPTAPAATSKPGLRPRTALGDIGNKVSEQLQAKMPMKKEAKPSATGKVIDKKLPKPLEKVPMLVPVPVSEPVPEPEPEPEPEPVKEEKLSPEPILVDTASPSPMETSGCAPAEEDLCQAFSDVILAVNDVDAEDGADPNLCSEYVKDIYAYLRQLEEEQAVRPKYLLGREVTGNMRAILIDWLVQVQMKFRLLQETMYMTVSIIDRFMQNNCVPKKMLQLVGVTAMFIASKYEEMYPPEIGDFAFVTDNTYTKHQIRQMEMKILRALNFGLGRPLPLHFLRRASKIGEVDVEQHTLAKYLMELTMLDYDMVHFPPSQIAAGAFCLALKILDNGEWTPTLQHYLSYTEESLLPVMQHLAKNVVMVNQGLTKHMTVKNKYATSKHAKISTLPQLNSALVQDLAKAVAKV

Compound `O=C(Nc1ccc(F)cc1)c1n[nH]cc1NC(=O)c1c(F)ccc(-c2cccnc2)c1F` has an IC50 [1] of 306 nM, an IC50 (CDK2/Cyclin A2) of 40 nM and an IC50 (A2058) of 2940 nM.
With `COc1ccc(-c2ccc(F)c(C(=O)Nc3c[nH]nc3C(=O)Nc3ccc(F)cc3)c2F)cn1` the IC50 [1] was 712 nM and the IC50 (CDK2/Cyclin A2) was 144 nM.
For `CN1CCN(CCNC(=O)c2cccc(-c3ccc(F)c(C(=O)Nc4c[nH]nc4C(=O)Nc4ccc(F)cc4)c3F)c2)CC1`, the IC50 [1] was 350 nM and the IC50 (CDK2/Cyclin A2) was 67 nM.
`O=C(NCCCN1CCOCC1)c1ccc(F)c(-c2ccc(F)c(C(=O)Nc3c[nH]nc3C(=O)Nc3ccc(F)cc3)c2F)c1` showed an IC50 [1] of 1300 nM, an IC50 (CDK2/Cyclin A2) of 169 nM and an IC50 (A2058) of 943 nM.
Compound `CN1CCC(CNC(=O)c2cccc(-c3ccc(F)c(C(=O)Nc4c[nH]nc4C(=O)Nc4ccc(F)cc4)c3F)c2)CC1` has an IC50 [1] of 743 nM, an IC50 (CDK2/Cyclin A2) of 82 nM and an IC50 (A2058) of 3340 nM.
`O=C(NCCCN1CCOCC1)c1cccc(-c2ccc(F)c(C(=O)Nc3c[nH]nc3C(=O)Nc3ccc(F)cc3)c2F)c1` showed an IC50 [1] of 723 nM, an IC50 (CDK2/Cyclin A2) of 73 nM and an IC50 (A2058) of 650 nM.
In the case of `Nc1ccc(-c2ccc(F)c(C(=O)Nc3c[nH]nc3C(=O)Nc3ccc(F)cc3)c2F)cn1`, the IC50 [1] is reported as 1260 nM, the IC50 (CDK2/Cyclin A2) is reported as 120 nM and the IC50 (A2058) is reported as 8540 nM.
Compound `O=C(NC1CCNCC1)c1n[nH]cc1NC(=O)c1c(Cl)cccc1Cl` [AT-7519] has an IC50 (MV4-11) of 391 nM, an IC50 (MRC5) of 425 nM and an inhibition at 96 h, 100 µM [2] of 39.4%.
`O=C(Nc1ccc(F)cc1)c1n[nH]cc1NC(=O)c1c(F)ccc(-c2cccc(CO)c2)c1F` gave an IC50 [1] of 537 nM and an IC50 (CDK2/Cyclin A2) of 76 nM.
